Published values collected from several papers.
Lines come from different studies, so protocols differ.
Target: Ephrin type-B receptor 3 (EPHB3, Homo sapiens, UniProt P54753)

CCCOc1ccc(OC)c(F)c1C(=O)c1ccc(C(=O)N[C@@H]2CNC[C@H]2NC(=O)c2ccc3[nH]ncc3c2)cc1 — remaining activity (enzyme activity; inhibitor; 10 µM): 102%
CCN(CC)CCNC(=O)c1c(C)[nH]c(/C=C2\C(=O)Nc3ccc(F)cc32)c1C — inhibition (enzyme activity; inhibitor; 10 µM): 10%
Cc1ccc(C(=O)Nc2ccc(CN3CCN(C)CC3)c(C(F)(F)F)c2)cc1C#Cc1cnc2cccnn12 — remaining signal (cell-free assay; 23.5 nM): 100%
CC(C)(C)c1nc(-c2cccc(NS(=O)(=O)c3c(F)cccc3F)c2F)c(-c2ccnc(N)n2)s1 — remaining activity (enzyme activity; inhibitor; radiometric; 1 µM): 92%
O=C(Nc1cnn(-c2csc(C(=O)NC3COC3)c2)c1)Nc1c(F)cccc1Cl — remaining activity (enzyme activity; inhibitor; 5 µM): 96.5%
CN([C@@H]1CCc2c(CC(=O)O)c3ccccc3n2C1)S(=O)(=O)c1ccc(F)cc1 — remaining binding (cell-free assay; competition with immobilised ligand; 1 µM): 88%
CN(c1ncccc1CNc1nc(Nc2ccc3c(c2)CC(=O)N3)ncc1C(F)(F)F)S(C)(=O)=O — inhibition (enzyme activity; inhibitor; 1 µM): 41%
CNC(=O)c1cc(Oc2ccc(NC(=O)Nc3ccc(Cl)c(C(F)(F)F)c3)cc2)ccn1 — inhibition (enzyme activity; inhibitor; 0.3 µM): 3%
Cn1cncc1C1=CN(c2ncnc3[nH]cnc23)CCS1 — inhibition (enzyme activity; inhibitor; radiometric; 50 nM): 12.8%
O=C1NC(=O)c2cc(Nc3ccc(F)cc3)c(Nc3ccc(F)cc3)cc21 — remaining signal (cell-free assay; 0.5 µM): 94.7%
COc1ccnn2ncc(-c3ccnc(N(C)C)n3)c12 — remaining binding (binding; 1 µM): 100%
Cc1cc(NC(=O)c2cccc(S(F)(F)(F)(F)F)c2)cc(-n2ccn3nc(-c4cccnc4)cc23)c1 — remaining binding (cell-free assay; competition with immobilised ligand; 1 µM): 100%
Cn1c(=O)n(-c2ccc(C(C)(C)C#N)cc2)c2c3cc(-c4cnc5ccccc5c4)ccc3ncc21 — remaining activity (enzyme activity; inhibitor; 10 µM): 117%
COc1cc2ncnc(Nc3ccc(Oc4ccccc4)cc3C)c2cc1OC — inhibition (enzyme activity; inhibitor; 1 µM): 1%
CC(C)CC(=O)N1CCc2nc(-c3ccc(Br)cc3)nc(N(C)Cc3ccccc3)c2C1 — remaining binding (cell-free assay; competition with immobilised ligand; 0.1 µM): 100%
Cc1cc(NC(=O)c2cccc3cc(-c4cccc5[nH]nc(N)c45)ccc23)ccc1F — activity vs control (enzyme activity; inhibitor; 0.1 µM): 88%
CCN(CC)c1ccc(C2=NNC(=O)CC2C)cc1[N+](=O)[O-] (stereo not drawn) — remaining activity (enzyme activity; inhibitor; 10 µM): 102%
N#CCCc1ccc2c(c1)-c1[nH]c3ccc([N+](=O)[O-])cc3c1CC(=O)N2 — remaining signal (cell-free assay; 0.5 µM): 102%
Cn1nc(C(=O)NCc2ccc(C(=O)O)cc2)cc1-c1ccc2[nH]ccc2c1 — remaining binding (cell-free assay; competition with immobilised ligand; 0.1 µM): 100%
COc1cc(Nc2cnc(C#N)c(O[C@H](C)CN(C)C)n2)ncc1-c1cnn(C)c1 — remaining activity (enzyme activity; inhibitor; radiometric; 1 µM): 68%
Nc1ncnc2occ(-c3ccc(NC(=O)Nc4cc(C(F)(F)F)ccc4F)cc3)c12 — remaining signal (cell-free assay; 20 µM): 0%
CC(C)(O)[C@H]1CC[C@H](Nc2ccc3ncc(-c4cccc(C(F)(F)F)c4)n3n2)CC1 — remaining activity (enzyme activity; inhibitor; 1 µM): 87.9%
Cc1nc(C2CCN(C(=O)c3ccc(OC(F)(F)F)cc3N)CC2)c2ncc(N3CCN(C)CC3)cc2n1 — remaining binding (cell-free assay; competition with immobilised ligand; 1 µM): 100%
CC(C)(C)C(=O)c1sc(NC2CCCCC2)nc1N — remaining activity (enzyme activity; inhibitor; 10 µM): 94%
CN1CCN(c2cnc3c(C4CCN(C(=O)c5ccc(OC(F)(F)F)cc5N)CC4)ncnc3c2)CC1 — remaining binding (cell-free assay; competition with immobilised ligand; 1 µM): 100%
COc1cc(Cl)c(C(=O)N[C@@H](CN[C@H]2CC[C@@H](N)CC2)Cc2ccc(C#N)cc2)cc1-c1ccc(CN[C@H](C)c2ccc(C)cc2)o1 — remaining activity (enzyme activity; inhibitor; 1 µM): 97%
Cn1nc(C(F)(F)F)cc1-c1cnc(N2CCc3cc(S(=O)(=O)Nc4c(F)cc(Cl)cc4F)cc(N4CCCC4=O)c32)nc1 — remaining binding (cell-free assay; competition with immobilised ligand; 1 µM): 95%
C#Cc1cccc(Nc2ncnc3cc(OCCOC)c(OCCOC)cc23)c1 — remaining signal (cell-free assay; 0.5 µM): 58%
CCCOc1ccc([C@H]2[C@H](C(=O)O)[C@@H](c3ccc4c(c3)OCO4)CN2CC(=O)Nc2c(CC)cccc2CC)cc1 — remaining binding (cell-free assay; competition with immobilised ligand; 1 µM): 97%
COc1cc(/C=C/C(=O)CC(=O)/C=C/c2ccc(O)c(OC)c2)ccc1O — activity vs control (enzyme activity; inhibitor; 1 µM): 93%
